Tests used:
Type in all cases: cell-based
Conditions in all cases: pre-treated 1 h, MSU 500 μg/ml 12 h
[1] = system: MSU-treated THP-1 cells; assay: cAMP levels in MSU-treated THP-1 cells
[2] = system: NLRP3 inflammasome; assay: Western blot of NLRP3, ASC and Caspase-1 p20 in MSU-treated THP-1 cells
Method in brief: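 THP-1 cells (PMA-differentiated, pre-treated 1 h, MSU 500 μg/ml 12 h) were lysed in RIPA buffer. Lysates were resolved by 8–12% SDS-PAGE and transferred to PVDF. After blocking, membranes took primary antibodies overnight at 4 °C, three TBST washes and HRP secondary antibodies for 2 h, with ECL detection. n = 4 per group; mean ± SD; one-way ANOVA/Tukey.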

[3] = system: MSU-treated THP-1 cells; assay: IL-1β in culture supernatants of MSU-treated THP-1 cells
Method in brief: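 PMA-differentiated THP-1 cells (ATCC) were pre-treated 1 h with the test compound or a reference P2Y14R antagonist, then stimulated with MSU (500 μg/ml) for 12 h. IL-1β in collected culture supernatants was measured by ELISA kit. n = 4 per group; mean ± SD; one-way ANOVA with Tukey test, p < 0.05.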

O=C(O)c1cc(-c2ccc(C3CCNCC3)cc2)c2ccc(-c3ccc(C(F)(F)F)cc3)cc2c1 [PPTN]
effect on MSU-induced decrease of cAMP concentrations [1]: reversed
effect on MSU-increased protein expressions of NLRP3, ASC and Caspase-1 p20 [2]: reversed
effect on IL-1β release into the supernatant [3]: apparently inhibited the release of IL-1β
